# A selection: hits, their analogues and other compounds. The true share with any hit is near 1.8%.
# CHRM5 antagonist: blocks acetylcholine activation of human M5 receptor | P08912 | CHO-hM5 cells, Fluo-8 calcium fluorescence, ACh EC80 | inhibition, % at 3 µM | 0.59% of 360,000 active;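 active = inhibition above a per-plate cutoff, the mean of that plate's test compounds plus 3 SD, cut at about 27% in these data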;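 also: 0% = acetylcholine EC80 with DMSO and 100% = DMSO without agonist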
# M5 PAM: positive allosteric modulators of human muscarinic M5 receptor | 0.3% of 360,000 active | CHO-K1 hM5, Fluo-8 calcium, ACh EC20 PAM; 0% = ACh EC20, 100% = ACh EC100 | P08912 | activation, % at 3 µM | AID 624038;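 active = activation above the run cutoff, the mean activation of all test compounds plus 3 SD, cut at about 18% in these data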
#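 System – CHO-K1 hM5 cells · Compound – 3 µM, single dose · Incubation – compound preincubation 140 s before EC20 acetylcholine addition · Technique – Fluo-8 calcium fluorescence · Measure – Max/basal fluorescence ratio as % of EC20–EC100 ACh window · Benchmarks – low control EC20 acetylcholine (0%), high control EC100 acetylcholine (100%) · Replication – singlicate, one well per test compound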
# M5 ag: CHRM5 agonism in calcium assay; AID 624037; 0.19% of 360,000 active; CHO-K1 hM5 cells, Fluo-8 calcium fluorescence; 0% DMSO wells, 100% maximal acetylcholine response; P08912; activation, % at 3 µM;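 active = activation above the run's mean over test compounds plus 3 SD, cut at about 23% in these data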;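 also: signal is peak over basal fluorescence ratio across the kinetic read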
# CHRM4 antagonist: blocks acetylcholine activation of human M4 receptor | P08173 | CHO-hM4 cells, ACh EC80, Fluo-8 calcium fluorescence | inhibition, % at 3 µM | 0.73% of 360,000 active | AID 624125;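 active = inhibition above its plate's cutoff, the mean inhibition of sample wells plus 3 SD, cut at about 27% in these data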;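 also: 0% = acetylcholine EC80 with DMSO and 100% = DMSO without agonist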
# Target sequence (P08173 whole entry, looked up): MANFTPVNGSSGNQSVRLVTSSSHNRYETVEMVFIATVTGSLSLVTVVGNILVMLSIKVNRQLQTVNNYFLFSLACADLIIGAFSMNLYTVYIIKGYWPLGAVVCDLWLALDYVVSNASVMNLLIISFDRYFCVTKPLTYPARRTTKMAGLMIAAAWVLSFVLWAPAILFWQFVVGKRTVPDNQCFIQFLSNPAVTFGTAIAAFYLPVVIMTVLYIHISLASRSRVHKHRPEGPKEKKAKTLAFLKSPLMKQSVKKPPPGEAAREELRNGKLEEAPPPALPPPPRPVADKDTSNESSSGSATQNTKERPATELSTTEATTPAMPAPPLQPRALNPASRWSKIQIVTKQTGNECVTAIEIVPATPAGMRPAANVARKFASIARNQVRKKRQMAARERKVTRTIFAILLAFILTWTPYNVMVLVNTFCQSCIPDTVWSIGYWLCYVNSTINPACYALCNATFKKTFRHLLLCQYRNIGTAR
# CHRM4 agonist: agonists of human muscarinic M4 receptor (CHRM4). P08173. CHO-K1 hM4/Gqi5, Fluo-8 calcium fluorescence; vehicle 0%, full acetylcholine response 100%. activation, % at 3 µM. 0.14% of 360,000 active;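 active = activation above the run mean over all test wells plus 3 SD, cut at about 32% in these data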;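 also: peak over basal fluorescence ratio per well then scaled between controls; 0% = DMSO wells and 100% = acetylcholine at EC100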
# M4 PAM: potentiates acetylcholine response at human M4 receptor; P08173; CHO-K1 hM4/Gqi5, Fluo-8 calcium fluorescence, ACh EC20; 0% = ACh EC20, 100% = maximal ACh; activation, % at 3 µM; 0.4% of 360,000 active; AID 624126;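 active = activation above its plate's cutoff, the mean activation of sample wells plus 3 SD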
# * hit, by the source's call; ! = not confirmed by another sample.
SMILES,CHRM5 antagonist,M5 PAM,M5 ag,CHRM4 antagonist,CHRM4 agonist,M4 PAM
Nc1ccnn1C1CCNCC1,27*,-5,-3,-5,0,-1
COc1ccc(NS(=O)(=O)c2ccc(OCC(=O)N3CCN(C)CC3)cc2)cc1Cl,-3,-3,-4,-10,3,1
N#CC1C(C#N)C2CCC1C1C2N1c1ccccc1 (centres undefined),7,0,-3,-7,1,1
O=C(c1cccc(Cl)c1)C1CCCN(Cc2cccc3cnccc23)C1 (centres undefined),17,-21,-8,12,5,-20
O=c1c2ccccc2nc(-c2ccccc2)n1-c1ccncc1,-2,-4,1,8,2,4
ClC1C(Cl)C(Cl)C(Cl)C(Cl)C1Cl (centres undefined),35*!,-21,84*!,-10,5,3
CCOC(=O)CCCCCNC(=O)c1c(O)[nH]c(=O)[nH]c1=O,17,-9,2,6,0,0
CN1C(=O)NC(=O)C2(CCCC2)C1=O,5,-3,1,-1,0,3
O=c1[nH]c(=S)n(CCC2=CCCCC2)c(O)c1C=NCCCn1ccnc1,10,-19,-8,29*,-1,-19
OC(Cc1ccccc1)(c1ccccc1)C1CN2CCC1CC2 (centres undefined),90*,-20,-8,85*,1,-24
O=C(OCc1ccccc1)N1CCC2CC1c1cc(N3Cc4ccccc4-n4nncc4C3)ccc12 (centres undefined),8,-4,0,-1,0,-6
Cc1nc2ccccc2c(=O)n1-c1cccc(O)c1,0,9,-5,-8,1,17*
CCCCCCn1c(O)c(C=Nc2c(C)n(C)n(-c3ccccc3)c2=O)c(=O)[nH]c1=O,19,25*,-4,-8,-1,12
Oc1ccc(-[n+]2c(-c3ccccc3)cc(-c3ccccc3)cc2-c2ccccc2)cc1,13,-31,-10,54*,3,-12
CN1C(=O)C(=Cc2c(OCc3cnc(Cl)s3)ccc3ccccc23)C(=O)N(C)C1=O,1,2,-2,0,4,8
COc1ccc(C(=O)CC2(CC(=O)c3ccc(OC)cc3)C(=O)N(C)C(=O)N(C)C2=O)cc1,-5,3,0,6,0,-2
COC(=O)C1=C(c2ccc(OCc3ccccc3)cc2)C[C@@H]2CC[C@H]1N2C(=O)NC1CCN(Cc2ccccc2)CC1,17,-20,-9,26,8,-8
CCOC(=O)[C@]1(C#N)[C@@H]2C=CC(C(N)=O)=CN2[C@@H](C(N)=O)[C@@H]1c1ccc(F)cc1,6,0,-5,-5,1,24
O=C(Nc1ccc(Cl)cc1)OC1CN2CCC1CC2 (centres undefined),31*,-30,-13,17,21,-34
CN1CCC(n2nccc2N)CC1,4,2,-1,1,0,-1
CN1C(=O)N(C)C(=O)C2(Cc3c(ccc4ccccc34)N(C)C2)C1=O,-3,28*,-6,5,2,7
CC(C)CC12CN3CCN(CC(C3)C1O)C2 (centres undefined),-7,9,-4,7,0,16
CCOC(=O)c1c(C=O)c2ccccc2n1Cc1ccccc1F,4,-3,-6,-7,0,-1
C[N+]1(C)CCC(OC(=O)C(c2ccccc2)c2ccccc2)CC1,99*,-19,-2,98*,0,-16
CCN(CC)c1ccc(/C=C2\C(=O)NC(=S)N(C)C2=O)o1,13,-8,37*,8,12,-9
SMILES,CHRM5 antagonist,M5 PAM,M5 ag,CHRM4 antagonist,CHRM4 agonist,M4 PAM
C[C@H](NC(=O)N1C[C@H]2C[C@@H](C1)c1cccc(=O)n1C2)C(=O)Nc1ccc(F)c(F)c1,2,-3,1,3,0,-2
COP(=O)(OC)C1(O)C(=O)Nc2ccc(Br)cc21 (centres undefined),-1,1,-1,-8,4,23*
COc1cc(C(=O)OC2C[C@H]3CC[C@@H](C2)N3C)ccc1O (some centres undefined),1,0,-8,3,0,-4
Cc1ccc(NP(=O)(Nc2ccc(C)cc2)Oc2ccccc2)cc1,10,-6,-5,6,2,-12
CCCC(CCC)C(=O)OC[N+](C)(C)CCOC(=O)C(O)(c1ccccc1)C1CCCC1 (centres undefined),99*,-19,-11,97*,1,-20
CCC(CO)(C(=O)OC1CC2CCC(C1)N2C)c1ccccc1 (centres undefined),99*,-33,-16,100*,1,-17
O=C(c1cccs1)c1cn(Cc2ccccc2Cl)c2ccccc12,-7,21*,-2,-1,-1,22
CC(C)NC(=O)Cn1cc(C(=O)c2ccccc2F)c2ccccc21,-10,4,4,1,1,27*
Cc1cc(N(CCCl)CCCl)ccc1C=Cc1ccncn1,13,-24,23,1,36*,-8
COc1ccccc1-n1c(-c2ccccc2Cl)nc2ccccc2c1=O,2,-4,-6,-2,3,1
O=C(CCc1ccccc1)N1Cc2cc(-c3cccc(F)c3)ccc2-n2nncc2C1,6,-12,-2,2,4,-10
Cc1c(C)c2ccc(OCC(=O)N3C[C@H]4C[C@@H](C3)c3cccc(=O)n3C4)cc2oc1=O,4,-2,-1,-20,0,7
Cc1ccc2nsnc2c1-n1c(C)nc2ccccc2c1=O,-7,10,3,14,1,30*
CCC(C#N)(CC)P(=S)(c1ccccc1)c1ccccc1,2,-11,-6,-1,-2,-11
COc1ccc(CC(C)NC2CCCCCC2)cc1 (centres undefined),10,0,-8,1,1,-2
CN1CCN(CCOC2c3ccccc3CSc3ccc(Cl)cc32)CC1 (centres undefined),54*,-17,-2,83*,11,-43
CC1(C)C[C@H]2C=C(C=O)[C@]3(C=O)C[C@]3(C)[C@H]2C1,-3,13,8,35*,3,-13
C[N+]1(C)[C@@H]2CC[C@H]1CC(OC(=O)[C@@H](CO)c1ccccc1)C2 (some centres undefined),99*,-22,-10,99*,0,-18
Cc1ccc(C(=O)O)cc1N=Nc1c(O)[nH]c(=O)[nH]c1=O,-5,5,-4,-20,1,8
